The source made the active and inactive calls. The rule behind the calls is not given here.
Columns and labels:
[1] = molecular target: Vascular endothelial growth factor receptor 2 (Homo sapiens, UniProt P35968); assay: Inhibition of recombinant human VEGFR2 using poly (Glu, Tyr) 4:1 as substrate after 60 mins by ELISA
[2] = Cmax in Sprague-Dawley rat at 5 mg/kg, po; assay type: ADME, organism-based; design: dose 5 mg/kg, route oral; settings: in vivo
Summary of the method: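 Male SD rats (n = 3) dosed orally by gavage at 5 mg/kg as a suspension in 0.5% CMC-Na. Quantified by LC-MS/MS. An IV arm (1 mg/kg) was run in parallel.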

[3] = molecular target: Receptor tyrosine-protein kinase erbB-2 (Homo sapiens, UniProt P04626); assay: Inhibition of recombinant human ErbB2 using poly (Glu, Tyr) 4:1 as substrate after 60 mins by ELISA
Summary of the method: (§1)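 Purified recombinant kinases tested by ELISA on plates pre-coated with 20 µg/mL poly(Glu,Tyr) 4:1. Reaction run 60 min at 37 °C. Read-out: PY99 anti-phosphotyrosine antibody, HRP anti-mouse IgG and o-phenylenediamine/H2O2, with A490 measured. IC50 from inhibition curves, two independent experiments.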

[4] = molecular target: Platelet-derived growth factor receptor alpha (Homo sapiens, UniProt P16234); assay: Inhibition of recombinant human PDGFRalpha using poly (Glu, Tyr) 4:1 as substrate after 60 mins by ELISA; summary of the method: as §1
Platelet-derived growth factor receptor alpha, sequence (P16234 whole entry): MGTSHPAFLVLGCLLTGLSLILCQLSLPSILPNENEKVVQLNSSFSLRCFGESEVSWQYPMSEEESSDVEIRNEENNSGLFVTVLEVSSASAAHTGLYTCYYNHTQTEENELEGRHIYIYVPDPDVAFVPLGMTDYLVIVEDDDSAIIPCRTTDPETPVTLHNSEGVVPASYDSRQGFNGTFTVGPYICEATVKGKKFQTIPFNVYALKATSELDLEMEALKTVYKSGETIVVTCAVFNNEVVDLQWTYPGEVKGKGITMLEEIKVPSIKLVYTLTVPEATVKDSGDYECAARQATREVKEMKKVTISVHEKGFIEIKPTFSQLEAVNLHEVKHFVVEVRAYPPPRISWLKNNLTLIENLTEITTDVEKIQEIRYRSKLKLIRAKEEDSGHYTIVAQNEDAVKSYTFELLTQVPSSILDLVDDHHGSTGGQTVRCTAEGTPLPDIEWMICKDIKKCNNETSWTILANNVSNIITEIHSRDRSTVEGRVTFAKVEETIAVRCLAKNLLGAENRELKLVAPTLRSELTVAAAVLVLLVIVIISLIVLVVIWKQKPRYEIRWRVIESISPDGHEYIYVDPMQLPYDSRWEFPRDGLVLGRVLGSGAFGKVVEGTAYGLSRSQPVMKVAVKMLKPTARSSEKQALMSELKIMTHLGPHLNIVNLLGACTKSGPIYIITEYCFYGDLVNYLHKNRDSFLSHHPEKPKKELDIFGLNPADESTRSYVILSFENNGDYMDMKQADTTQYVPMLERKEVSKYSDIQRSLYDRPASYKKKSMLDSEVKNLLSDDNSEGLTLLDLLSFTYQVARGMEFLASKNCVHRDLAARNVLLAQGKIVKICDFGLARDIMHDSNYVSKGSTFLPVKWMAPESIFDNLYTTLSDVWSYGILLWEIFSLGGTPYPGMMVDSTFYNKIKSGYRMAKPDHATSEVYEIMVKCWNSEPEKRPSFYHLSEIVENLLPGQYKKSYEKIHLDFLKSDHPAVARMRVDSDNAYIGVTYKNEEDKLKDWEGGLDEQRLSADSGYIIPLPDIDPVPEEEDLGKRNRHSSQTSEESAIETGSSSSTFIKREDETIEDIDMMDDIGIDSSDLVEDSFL

[5] = molecular target: T1, Receptor-type tyrosine-protein kinase FLT3 (Homo sapiens, UniProt P36888); assay: Inhibition of recombinant human Flt3 using poly (Glu, Tyr) 4:1 as substrate after 60 mins by ELISA; summary of the method: as §1
T1 sequence (P36888 whole entry): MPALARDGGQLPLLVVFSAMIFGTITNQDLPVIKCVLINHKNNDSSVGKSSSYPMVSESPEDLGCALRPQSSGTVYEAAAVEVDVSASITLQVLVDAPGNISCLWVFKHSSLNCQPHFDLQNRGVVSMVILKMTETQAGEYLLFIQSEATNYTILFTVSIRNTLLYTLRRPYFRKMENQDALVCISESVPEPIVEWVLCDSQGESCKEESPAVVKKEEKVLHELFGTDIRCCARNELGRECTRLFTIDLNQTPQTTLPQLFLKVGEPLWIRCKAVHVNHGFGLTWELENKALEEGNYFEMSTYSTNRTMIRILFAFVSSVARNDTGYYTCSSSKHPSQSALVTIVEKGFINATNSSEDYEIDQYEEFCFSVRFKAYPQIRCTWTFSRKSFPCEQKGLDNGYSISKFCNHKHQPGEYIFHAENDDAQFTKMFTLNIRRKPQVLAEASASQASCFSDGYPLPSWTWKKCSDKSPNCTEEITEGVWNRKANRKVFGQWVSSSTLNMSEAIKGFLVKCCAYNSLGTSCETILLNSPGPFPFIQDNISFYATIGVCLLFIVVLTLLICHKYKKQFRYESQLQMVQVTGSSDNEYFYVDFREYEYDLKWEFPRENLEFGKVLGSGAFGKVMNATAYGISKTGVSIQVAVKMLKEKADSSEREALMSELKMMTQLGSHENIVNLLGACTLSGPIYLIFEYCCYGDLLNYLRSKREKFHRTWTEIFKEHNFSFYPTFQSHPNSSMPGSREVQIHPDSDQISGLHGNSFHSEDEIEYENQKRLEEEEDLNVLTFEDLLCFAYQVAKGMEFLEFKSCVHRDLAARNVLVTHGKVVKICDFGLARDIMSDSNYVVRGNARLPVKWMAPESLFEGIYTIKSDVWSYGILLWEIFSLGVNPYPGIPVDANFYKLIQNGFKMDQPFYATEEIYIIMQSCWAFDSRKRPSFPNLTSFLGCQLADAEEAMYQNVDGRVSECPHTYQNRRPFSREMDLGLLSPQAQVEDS

Bcr/Abl fusion protein = Bcr/Abl fusion protein (Homo sapiens, UniProt P00519); assay: Inhibition of recombinant human Bcr-Abl using poly (Glu, Tyr) 4:1 as substrate after 60 mins by ELISA; assay type: protein assay; summary of the method: as §1
Ephrin type-A receptor 2 = Ephrin type-A receptor 2 (Homo sapiens, UniProt P29317); assay: Inhibition of recombinant human EPHA2 using poly (Glu, Tyr) 4:1 as substrate after 60 mins by ELISA; summary of the method: as §1
Ephrin type-A receptor 2, sequence (P29317 whole entry): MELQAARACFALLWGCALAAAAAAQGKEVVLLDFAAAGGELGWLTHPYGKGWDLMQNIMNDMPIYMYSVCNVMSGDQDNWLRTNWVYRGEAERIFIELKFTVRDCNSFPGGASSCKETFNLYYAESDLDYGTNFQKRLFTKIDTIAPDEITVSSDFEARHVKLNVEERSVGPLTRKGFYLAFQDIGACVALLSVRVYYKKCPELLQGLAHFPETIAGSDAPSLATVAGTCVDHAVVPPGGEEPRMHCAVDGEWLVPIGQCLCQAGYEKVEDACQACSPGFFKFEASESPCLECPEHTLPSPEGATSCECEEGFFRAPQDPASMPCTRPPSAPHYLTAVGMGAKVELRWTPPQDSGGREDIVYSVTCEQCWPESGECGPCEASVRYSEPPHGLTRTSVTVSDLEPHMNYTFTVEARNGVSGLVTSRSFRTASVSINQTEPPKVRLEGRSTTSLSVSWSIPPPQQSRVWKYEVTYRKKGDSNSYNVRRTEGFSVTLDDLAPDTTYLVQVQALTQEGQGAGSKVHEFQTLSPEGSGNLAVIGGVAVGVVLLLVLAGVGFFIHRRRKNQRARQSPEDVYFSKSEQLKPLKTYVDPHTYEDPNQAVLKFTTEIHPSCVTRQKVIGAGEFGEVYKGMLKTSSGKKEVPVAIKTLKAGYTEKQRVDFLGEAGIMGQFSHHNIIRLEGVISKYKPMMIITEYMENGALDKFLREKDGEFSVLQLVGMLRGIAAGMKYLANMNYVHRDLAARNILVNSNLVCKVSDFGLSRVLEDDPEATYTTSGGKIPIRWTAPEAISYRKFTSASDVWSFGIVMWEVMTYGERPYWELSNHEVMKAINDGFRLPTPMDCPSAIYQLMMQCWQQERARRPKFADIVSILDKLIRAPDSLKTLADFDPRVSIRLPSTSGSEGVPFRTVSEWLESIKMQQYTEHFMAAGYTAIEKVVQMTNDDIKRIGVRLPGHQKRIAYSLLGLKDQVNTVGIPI

[6] = molecular target: T2, Fibroblast growth factor receptor 2 (Homo sapiens, UniProt P21802); assay: Inhibition of FGFR2 phosphorylation in human SNU15 cells at 0.1 to 10 nM after 2 hrs by Western blot method; assay type: cell-based
T2 sequence (P21802 22-821 limits assumed): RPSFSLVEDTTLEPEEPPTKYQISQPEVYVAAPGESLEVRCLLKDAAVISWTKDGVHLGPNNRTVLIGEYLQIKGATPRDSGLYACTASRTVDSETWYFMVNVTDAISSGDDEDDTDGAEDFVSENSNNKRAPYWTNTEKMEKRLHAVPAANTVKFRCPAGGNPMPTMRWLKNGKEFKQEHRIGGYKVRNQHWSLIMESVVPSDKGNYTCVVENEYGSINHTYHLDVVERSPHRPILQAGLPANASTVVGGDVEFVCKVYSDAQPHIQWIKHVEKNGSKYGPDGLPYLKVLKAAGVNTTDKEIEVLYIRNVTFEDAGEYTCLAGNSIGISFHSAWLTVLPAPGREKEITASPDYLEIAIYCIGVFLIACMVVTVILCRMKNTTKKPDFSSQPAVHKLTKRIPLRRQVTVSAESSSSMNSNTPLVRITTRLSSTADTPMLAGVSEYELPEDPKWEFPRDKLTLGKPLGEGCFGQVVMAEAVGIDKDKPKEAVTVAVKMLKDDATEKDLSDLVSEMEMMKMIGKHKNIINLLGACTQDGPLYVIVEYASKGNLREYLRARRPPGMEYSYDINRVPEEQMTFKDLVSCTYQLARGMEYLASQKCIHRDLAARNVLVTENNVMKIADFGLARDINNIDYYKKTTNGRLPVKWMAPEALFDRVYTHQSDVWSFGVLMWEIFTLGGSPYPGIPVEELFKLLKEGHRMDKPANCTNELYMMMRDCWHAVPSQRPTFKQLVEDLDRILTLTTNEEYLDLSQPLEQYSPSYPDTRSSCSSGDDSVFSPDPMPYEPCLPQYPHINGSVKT

[7] = molecular target: T2, Fibroblast growth factor receptor 2; assay: Inhibition of FGFR2 in human SNU15 cells assessed as reduction of ERK phosphorylation at 0.1 to 10 nM after 2 hrs by Western blot method; assay type: cell-based
NCI-H1581 [8] = assay: Antitumor activity against FGFR1-amplified human NCI-H1581 cells xenografted in nude mouse assessed as tumor growth inhibition at 2 mg/kg, po qd administered for 21 days measured on day 21 post last dose relative to vehicle-treated control; assay type: functional; settings: 504 h, read-out: TGI
Summary of the method: (§2)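 Female nude mice (4–6 weeks) housed under SPF conditions. NCI-H1581 tumours were first grown from 5 × 10^6 cells s.c., and 1.5 mm3 fragments were then transplanted s.c. into the right flank. At 115 mm3, mice were randomized and given vehicle or compound orally once daily for 21 days (2 or 10 mg/kg). Tumours were measured by caliper twice weekly, with TV = length × width²/2.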

NCI-H1581 [9] = assay: Antitumor activity against human NCI-H1581 cells xenografted in nude mouse assessed as tumor growth inhibition at 10 mg/kg, po qd administered for 21 days measured on day 21 post last dose relative to vehicle-treated control; assay type: functional; settings: 504 h, read-out: TGI; summary of the method: as §2
cells = settings: Homo sapiens, KG-1, 72 h

Vascular endothelial growth factor receptor 2, sequence (P35968 whole entry): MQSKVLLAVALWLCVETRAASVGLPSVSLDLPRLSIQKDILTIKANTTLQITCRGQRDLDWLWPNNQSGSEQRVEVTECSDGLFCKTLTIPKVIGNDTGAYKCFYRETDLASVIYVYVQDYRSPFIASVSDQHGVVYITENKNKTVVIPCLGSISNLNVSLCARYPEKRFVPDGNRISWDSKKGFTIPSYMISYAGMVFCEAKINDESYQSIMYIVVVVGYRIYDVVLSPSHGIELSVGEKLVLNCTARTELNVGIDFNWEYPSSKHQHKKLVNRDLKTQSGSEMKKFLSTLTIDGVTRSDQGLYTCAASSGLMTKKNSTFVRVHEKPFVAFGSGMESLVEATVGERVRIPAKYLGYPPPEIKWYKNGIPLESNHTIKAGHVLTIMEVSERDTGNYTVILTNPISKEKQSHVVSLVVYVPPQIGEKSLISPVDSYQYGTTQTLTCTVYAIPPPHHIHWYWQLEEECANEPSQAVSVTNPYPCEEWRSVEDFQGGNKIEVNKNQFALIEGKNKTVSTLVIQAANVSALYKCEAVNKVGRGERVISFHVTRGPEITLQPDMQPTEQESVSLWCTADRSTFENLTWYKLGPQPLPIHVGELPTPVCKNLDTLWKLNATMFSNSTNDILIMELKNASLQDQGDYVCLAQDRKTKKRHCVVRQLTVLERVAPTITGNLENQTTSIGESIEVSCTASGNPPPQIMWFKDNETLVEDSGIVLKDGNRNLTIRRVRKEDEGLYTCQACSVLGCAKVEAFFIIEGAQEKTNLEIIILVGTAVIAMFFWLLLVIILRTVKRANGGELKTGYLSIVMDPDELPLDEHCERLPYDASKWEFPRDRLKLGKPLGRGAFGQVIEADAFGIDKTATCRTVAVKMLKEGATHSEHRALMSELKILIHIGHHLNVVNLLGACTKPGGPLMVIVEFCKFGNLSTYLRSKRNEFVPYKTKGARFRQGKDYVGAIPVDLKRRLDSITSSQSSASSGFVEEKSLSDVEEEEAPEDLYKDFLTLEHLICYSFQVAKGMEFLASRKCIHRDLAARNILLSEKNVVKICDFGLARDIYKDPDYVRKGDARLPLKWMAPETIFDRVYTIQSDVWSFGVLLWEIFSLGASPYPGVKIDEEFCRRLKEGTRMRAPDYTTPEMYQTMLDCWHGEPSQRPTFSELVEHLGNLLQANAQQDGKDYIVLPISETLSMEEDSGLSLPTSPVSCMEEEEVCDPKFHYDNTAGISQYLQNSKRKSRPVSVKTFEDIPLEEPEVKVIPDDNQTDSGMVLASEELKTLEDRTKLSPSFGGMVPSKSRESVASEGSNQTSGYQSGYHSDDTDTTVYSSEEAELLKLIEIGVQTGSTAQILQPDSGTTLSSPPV

C[C@@H](Oc1ccc2[nH]nc(-c3nc4cc(N5CCN(C)CC5)ccc4[nH]3)c2c1)c1c(Cl)cncc1Cl
IC50 [1]: 7.5 nM
Cmax [2]: 97.2 ng/mL
IC50 [3]: > 1000 nM
IC50 [4]: 782 nM
IC50 [5]: > 100 nM
IC50 (Bcr/Abl fusion protein): > 100 nM
IC50 (Ephrin type-A receptor 2): > 100 nM
inhibition [6]: Active
inhibition [7]: Active
inhibition in vivo at 2 mg/kg (NCI-H1581 [8]): 44.5%
inhibition in vivo at 10 mg/kg (NCI-H1581 [9]): 96.9%
IC50 (cells): < 0.1 nM

— ChEMBL document CHEMBL3826910, “Discovery of 3-(5'-Substituted)-Benzimidazole-5-(1-(3,5-dichloropyridin-4-yl)ethoxy)-1H-indazoles as Potent Fibroblast Growth Factor Receptor Inhibitors: Design, Synthesis, and Biological Evaluation” (J Med Chem, 2016)
